Blank lines part the entries; values can stand above or below the compound they belong to.
Assays:
[1] = biological target: α-glucosidase (Saccharomyces cerevisiae, UniProt P53341); assay: α-glucosidase inhibitory activity; type: biochemical; conditions: read-out: glucosidase inhibition IC50 ± SEM; mean ± SEM
[2] = test system: Balb/C mice; assay: acute toxicity study in mice; type: in vivo; conditions: for mortality: maximum oral dose of 2000 mg/kg (b.w.); for toxic effects (diarrhea, convulsions, lethargy, sleeping, salivation, tremor): oral up to 2000 mg/kg, observed daily for 2 weeks
Method in brief: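 Two-phase modified Lorke protocol in Balb/C mice (20–25 g), four per group. Phase 1: control given Tween-80 (2%); other groups received oral test compound at 100, 500 or 1000 mg/kg. Phase 2: oral doses of 1250, 1500 and 2000 mg/kg. Animals observed for the first 24 h, then daily for 2 weeks for diarrhea, convulsions, lethargy, sleeping, salivation and tremors, with mortality monitored.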

[3] = test system: overnight fasted normal rats; assay: oral glucose tolerance test; type: in vivo, Wistar albino rats; conditions: OGTT, glucose 3 g/kg oral
[4] = body weight of STZ-induced diabetic rats; type: in vivo, Wistar albino rats; conditions: for body weight, day 1: day 1, in g (unit assumed); for body weight, day 7: day 7, in g (unit assumed); for body weight, day 14: day 14, in g (unit assumed); for body weight, day 21: day 21, in g (unit assumed); for body weight, day 28: day 28, in g (unit assumed)
Method in brief: (§1)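 Male Wistar albino rats (170–200 g, 8–10 weeks), fasted overnight, given STZ 50 mg/kg i.p. in 0.1 M citrate buffer, then 10% glucose for 3 days. Tail-vein glucose by glucometer at 72 h; >250 mg/dL counted as diabetic. Body weight and blood glucose on days 1, 7, 14, 21 and 28. Means ± SEM, one-way ANOVA with Dunnett's test.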

[5] = test system: streptozotocin-induced diabetic Wistar rats; assay: serum profile; type: in vivo, Wistar albino rats; conditions: STZ-diabetic rats; for (ALP) IU / (SGOT) IU / (SGPT) IU: serum
Method in brief: (§2)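 STZ-diabetic Wistar rats (n = 8 per group) received test compound at 10 or 20 mg/kg p.o., or glibenclamide 500 μg/kg p.o., once daily for 28 days; controls received vehicle. On day 28, rats were anesthetised with pentobarbital sodium (35 mg/kg) and blood was drawn by cardiac puncture. Serum ALP, SGPT, SGOT, LDL, HDL, TG, total cholesterol, creatinine and insulin were measured. Means ± SEM, one-way ANOVA with Dunnett's test.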

[6] = test system: streptozotocin-induced diabetic Wistar rats; assay: antidiabetic activity: blood glucose in STZ-induced diabetes; type: in vivo, Wistar albino rats
Method in brief: as §1

[7] = test system: streptozotocin-induced diabetic Wistar rats; assay: lipid profile in streptozotocin-induced diabetes; type: in vivo, Wistar albino rats; conditions: STZ-diabetic rats
Method in brief: as §2

[8] = 20 mg/kg p.o. once daily, day 28, 20 mg/kg

Chain of α-glucosidase (P53341 whole entry): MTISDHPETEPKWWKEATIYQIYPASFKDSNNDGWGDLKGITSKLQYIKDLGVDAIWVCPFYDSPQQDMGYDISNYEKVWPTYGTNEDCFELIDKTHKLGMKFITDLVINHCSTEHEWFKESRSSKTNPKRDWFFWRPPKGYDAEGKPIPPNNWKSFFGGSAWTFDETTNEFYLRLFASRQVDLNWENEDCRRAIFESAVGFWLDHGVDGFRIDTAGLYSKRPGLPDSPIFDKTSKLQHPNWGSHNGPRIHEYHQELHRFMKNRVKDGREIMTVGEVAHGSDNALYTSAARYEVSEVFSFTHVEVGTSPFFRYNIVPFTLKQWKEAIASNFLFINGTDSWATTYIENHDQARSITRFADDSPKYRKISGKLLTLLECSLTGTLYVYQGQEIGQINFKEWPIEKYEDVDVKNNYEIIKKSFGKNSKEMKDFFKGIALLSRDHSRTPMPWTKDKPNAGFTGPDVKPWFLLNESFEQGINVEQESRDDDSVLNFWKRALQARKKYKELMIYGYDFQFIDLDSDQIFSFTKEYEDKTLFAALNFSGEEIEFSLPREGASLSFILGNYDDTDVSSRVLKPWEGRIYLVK

IC50 [1]: 6.28 ± 0.71 µM
Compound: 2-(3-Methoxy-4-propoxyphenyl)-4-(p-tolyl)-2,3-dihydrobenzo[b][1,5]thiazepine [5B]

Compound: 4-(4-(p-Tolyl)-2,3-dihydrobenzo[b][1,5]thiazepin-2-yl)benzoic acid [7B]
mortality [2]: no mortality
toxic effects (diarrhea, convulsions, lethargy, sleeping, salivation, tremor) [2]: no toxic effects
IC50 [1]: 3.96 ± 0.42 µM
blood glucose level, 0 min ([3]; dose 10 mg/kg): 104.01 ± 4.97 mg/dL
blood glucose level, 30 min ([3]; dose 10 mg/kg): 120.71 ± 5.01 mg/dL
blood glucose level, 60 min ([3]; dose 10 mg/kg): 120.90 ± 4.54 mg/dL
blood glucose level, 90 min ([3]; dose 10 mg/kg): 116.52 ± 4.11 mg/dL
blood glucose level, 120 min ([3]; dose 10 mg/kg): 109.25 ± 4.91 mg/dL
blood glucose level, 0 min ([3]; dose 20 mg/kg): 103.88 ± 4.04 mg/dL
blood glucose level, 30 min ([3]; dose 20 mg/kg): 117.41 ± 4.70 mg/dL
blood glucose level, 60 min ([3]; dose 20 mg/kg): 114.22 ± 4.97 mg/dL
blood glucose level, 90 min ([3]; dose 20 mg/kg): 117.01 ± 4.66 mg/dL
blood glucose level, 120 min ([3]; dose 20 mg/kg): 108.91 ± 4.87 mg/dL
body weight, day 1 ([4]; 10 mg/kg): 191.1 ± 4.07
body weight, day 7 ([4]; 10 mg/kg): 188.2 ± 4.57
body weight, day 14 ([4]; 10 mg/kg): 185.6 ± 4.90
body weight, day 21 ([4]; 10 mg/kg): 184.1 ± 4.71
body weight, day 28 ([4]; 10 mg/kg): 183.7 ± 4.32
body weight, day 1 ([4]; 20 mg/kg): 188.9 ± 4.67
body weight, day 7 ([4]; 20 mg/kg): 190.8 ± 4.21
body weight, day 14 ([4]; 20 mg/kg): 188.1 ± 4.62
body weight, day 21 ([4]; 20 mg/kg): 185.2 ± 3.91
body weight, day 28 ([4]; 20 mg/kg): 186.1 ± 4.58
insulin level ([5]; 10 mg/kg for 28 days): 0.621 ± 0.37 ng/mL
serum creatinine ([5]; 10 mg/kg for 28 days, 10 mg/kg): 0.85 ± 0.37 mg/dL
(ALP) IU ([5]; 10 mg/kg for 28 days, 10 mg/kg): 217.14 ± 4.61 IU
(SGOT) IU ([5]; 10 mg/kg for 28 days, 10 mg/kg): 26.71 ± 1.91 IU
(SGPT) IU ([5]; 10 mg/kg for 28 days, 10 mg/kg): 27.07 ± 2.77 IU
insulin level ([5]; 20 mg/kg for 28 days): 0.639 ± 0.29 ng/mL
serum creatinine ([5]; 20 mg/kg for 28 days, 20 mg/kg): 0.79 ± 0.31 mg/dL
(ALP) IU ([5]; 20 mg/kg for 28 days, 20 mg/kg): 209.01 ± 4.29 IU
(SGOT) IU ([5]; 20 mg/kg for 28 days, 20 mg/kg): 23.08 ± 2.11 IU
(SGPT) IU ([5]; 20 mg/kg for 28 days, 20 mg/kg): 23.91 ± 2.21 IU
blood glucose level, day 1 ([6]; 10 mg/kg p.o. once daily): 377.08 ± 5.01 mg/dL
blood glucose level, day 7 ([6]; 10 mg/kg p.o. once daily): 290.20 ± 4.93 mg/dL
blood glucose level, day 14 ([6]; 10 mg/kg p.o. once daily): 215.76 ± 5.03 mg/dL
blood glucose level, day 21 ([6]; 10 mg/kg p.o. once daily): 153.19 ± 4.66 mg/dL
blood glucose level, day 28 ([6]; 10 mg/kg p.o. once daily, day 28): 136.51 ± 5.19 mg/dL
blood glucose level, day 1 ([6]; 20 mg/kg p.o. once daily): 374.21 ± 4.12 mg/dL
blood glucose level, day 7 ([6]; 20 mg/kg p.o. once daily): 238.39 ± 5.11 mg/dL
blood glucose level, day 14 ([6]; 20 mg/kg p.o. once daily): 171.44 ± 4.98 mg/dL
blood glucose level, day 21 ([6]; 20 mg/kg p.o. once daily): 134.20 ± 5.03 mg/dL
blood glucose level, day 28 [6, 8]: 112.97 ± 4.56 mg/dL

Compound: 2-(4-Fluorophenyl)-4-(p-tolyl)-2,3-dihydrobenzo[b][1,5]thiazepine [13B]
mortality [2]: no mortality
toxic effects (diarrhea, convulsions, lethargy, sleeping, salivation, tremor) [2]: no toxic effects
IC50 [1]: 3.28 ± 0.19 µM
blood glucose level, 0 min ([3]; dose 10 mg/kg): 104.80 ± 4.97 mg/dL
blood glucose level, 30 min ([3]; dose 10 mg/kg): 120.04 ± 5.04 mg/dL
blood glucose level, 60 min ([3]; dose 10 mg/kg): 118.31 ± 4.65 mg/dL
blood glucose level, 90 min ([3]; dose 10 mg/kg): 109.81 ± 4.56 mg/dL
blood glucose level, 120 min ([3]; dose 10 mg/kg): 113.93 ± 4.67 mg/dL
blood glucose level, 0 min ([3]; dose 20 mg/kg): 103.79 ± 5.12 mg/dL
blood glucose level, 30 min ([3]; dose 20 mg/kg): 116.81 ± 4.31 mg/dL
blood glucose level, 60 min ([3]; dose 20 mg/kg): 114.98 ± 4.34 mg/dL
blood glucose level, 90 min ([3]; dose 20 mg/kg): 110.21 ± 3.91 mg/dL
blood glucose level, 120 min ([3]; dose 20 mg/kg): 110.04 ± 4.81 mg/dL
body weight, day 1 ([4]; 10 mg/kg): 186.6 ± 4.70
body weight, day 7 ([4]; 10 mg/kg): 183.4 ± 4.15
body weight, day 14 ([4]; 10 mg/kg): 186.3 ± 4.22
body weight, day 21 ([4]; 10 mg/kg): 180.1 ± 4.12
body weight, day 28 ([4]; 10 mg/kg): 177.3 ± 4.40
body weight, day 1 ([4]; 20 mg/kg): 193.6 ± 4.21
body weight, day 7 ([4]; 20 mg/kg): 187.2 ± 4.81
body weight, day 14 ([4]; 20 mg/kg): 191.1 ± 4.14
body weight, day 21 ([4]; 20 mg/kg): 187.8 ± 3.99
body weight, day 28 ([4]; 20 mg/kg): 185.7 ± 4.79
insulin level ([5]; 10 mg/kg for 28 days): 0.696 ± 0.29 ng/mL
serum creatinine ([5]; 10 mg/kg for 28 days): 0.76 ± 0.39 mg/dL
(ALP) IU ([5]; 10 mg/kg for 28 days): 208.96 ± 4.22 IU
(SGOT) IU ([5]; 10 mg/kg for 28 days): 25.41 ± 2.18 IU
(SGPT) IU ([5]; 10 mg/kg for 28 days): 24.76 ± 2.81 IU
insulin level ([5]; 20 mg/kg for 28 days): 0.705 ± 0.31 ng/mL
serum creatinine ([5]; 20 mg/kg for 28 days): 0.70 ± 0.33 mg/dL
(ALP) IU ([5]; 20 mg/kg for 28 days): 201.80 ± 4.71 IU
(SGOT) IU ([5]; 20 mg/kg for 28 days): 22.09 ± 2.21 IU
(SGPT) IU ([5]; 20 mg/kg for 28 days): 22.03 ± 2.78 IU
blood glucose level, day 1 ([6]; 10 mg/kg p.o. once daily): 370.81 ± 4.79 mg/dL
blood glucose level, day 7 ([6]; 10 mg/kg p.o. once daily): 289.89 ± 4.33 mg/dL
blood glucose level, day 14 ([6]; 10 mg/kg p.o. once daily): 200.33 ± 4.57 mg/dL
blood glucose level, day 21 ([6]; 10 mg/kg p.o. once daily): 149.30 ± 4.56 mg/dL
blood glucose level, day 28 ([6]; 10 mg/kg p.o. once daily, day 28, 10 mg/kg): 132.98 ± 4.33 mg/dL
blood glucose level, day 1 ([6]; 20 mg/kg p.o. once daily): 375.31 ± 5.01 mg/dL
blood glucose level, day 7 ([6]; 20 mg/kg p.o. once daily): 230.71 ± 4.88 mg/dL
blood glucose level, day 14 ([6]; 20 mg/kg p.o. once daily): 163.68 ± 4.37 mg/dL
blood glucose level, day 21 ([6]; 20 mg/kg p.o. once daily): 120.72 ± 4.11 mg/dL
blood glucose level, day 28 [6, 8]: 108.42 ± 3.98 mg/dL
HDL ([7]; 10 mg/kg for 28 days): 46.29 ± 2.01 mg/dL
LDL ([7]; 10 mg/kg for 28 days): 127.81 ± 4.39 mg/dL
TG ([7]; 10 mg/kg for 28 days): 142.93 ± 4.21 mg/dL
total CH ([7]; 10 mg/kg for 28 days): 148.67 ± 4.11 mg/dL
HDL ([7]; 20 mg/kg for 28 days): 56.08 ± 2.63 mg/dL
LDL ([7]; 20 mg/kg for 28 days): 108.91 ± 4.11 mg/dL
TG ([7]; 20 mg/kg for 28 days): 114.81 ± 4.41 mg/dL
total CH ([7]; 20 mg/kg for 28 days): 134.21 ± 4.77 mg/dL

IC50 [1]: 9.44 ± 0.83 µM
Compound: 2-(4-Ethoxyphenyl)-4-(p-tolyl)-2,3-dihydrobenzo[b][1,5]thiazepine [8B]

Compound: 2-(4-Butoxy-3-methoxyphenyl)-4-(p-tolyl)-2,3-dihydrobenzo[b][1,5]thiazepine [9B]
IC50 [1]: 8.56 ± 0.59 µM

Compound: COc1ccc(Cl)cc1C(=O)NCCc1ccc(S(=O)(=O)NC(=O)NC2CCCCC2)cc1 [glibenclamide, reference compound]
blood glucose level, 0 min ([3]; dose 0.5 mg/kg): 102.03 ± 4.22 mg/dL
blood glucose level, 30 min ([3]; dose 0.5 mg/kg): 103.92 ± 5.01 mg/dL
blood glucose level, 60 min ([3]; dose 0.5 mg/kg): 108.71 ± 4.21 mg/dL
blood glucose level, 90 min ([3]; dose 0.5 mg/kg): 101.86 ± 4.21 mg/dL
blood glucose level, 120 min ([3]; dose 0.5 mg/kg): 104.12 ± 4.67 mg/dL
body weight, day 1 ([4]; 0.5 mg/kg): 187.4 ± 4.57
body weight, day 7 ([4]; 0.5 mg/kg): 190.2 ± 3.98
body weight, day 14 ([4]; 0.5 mg/kg): 177.1 ± 4.21
body weight, day 21 ([4]; 0.5 mg/kg): 183.7 ± 4.33
body weight, day 28 ([4]; 0.5 mg/kg): 185.1 ± 4.48
insulin level ([5]; 0.5 mg/kg for 28 days): 0.754 ± 0.33 ng/mL
serum creatinine ([5]; 0.5 mg/kg for 28 days): 0.57 ± 0.23 mg/dL
(ALP) IU ([5]; 0.5 mg/kg for 28 days): 185.32 ± 5.71 IU
(SGOT) IU ([5]; 0.5 mg/kg for 28 days): 20.68 ± 2.01 IU
(SGPT) IU ([5]; 0.5 mg/kg for 28 days): 19.63 ± 2.11 IU
blood glucose level, day 1 ([6]; 0.5 mg/kg p.o.): 352.28 ± 4.11 mg/dL
blood glucose level, day 7 ([6]; 0.5 mg/kg p.o.): 231.12 ± 4.29 mg/dL
blood glucose level, day 14 ([6]; 0.5 mg/kg p.o.): 151.43 ± 4.09 mg/dL
blood glucose level, day 21 ([6]; 0.5 mg/kg p.o.): 118.87 ± 4.03 mg/dL
blood glucose level, day 28 ([6]; 0.5 mg/kg p.o., day 28): 101.68 ± 4.19 mg/dL
HDL ([7]; 0.5 mg/kg for 28 days): 65.90 ± 2.71 mg/dL
LDL ([7]; 0.5 mg/kg for 28 days): 96.12 ± 4.31 mg/dL
TG ([7]; 0.5 mg/kg for 28 days): 105.43 ± 4.31 mg/dL
total CH ([7]; 0.5 mg/kg for 28 days): 122.09 ± 4.89 mg/dL
